Measurements taken from ChEMBL document CHEMBL4393722, “Development of the "hidden" multifunctional agents for Alzheimer's disease” (Eur J Med Chem, 2019).
The source made the active and inactive calls. The calls are words filed in the database; no cut-off is given here.

How the values were obtained:
hERG (KCNH2) = hERG (KCNH2) (Homo sapiens, UniProt Q12809); experiment: Inhibition of human ERG expressed in CHO cells at 0.1 uM incubated for 1 min at -80 mV holding potential by manual patch clamp assay relative to control; format: cell-based; details: CHO cells expressing human ERG
[1] = Apparent clearance in Sprague-Dawley rat plasma at 25 mg/kg, iv by HPLC analysis; format: ADME, organism-based; details: read-out: CL(app)
Method in brief: (§1)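 Male Sprague–Dawley rats were given a single intravenous dose of 25 mg/kg. Drug levels were followed by microdialysis of blood and brain, alongside plasma. AUC0–t, AUC0–∞, MRT and CLz were derived from the concentration–time curves, n=6, reported as mean ± SD.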

[2] = Metal chelating activity assessed as compound-Cu2+ complex formation by measuring decrease in absorption with spectral shift to red end at 25 uM incubated for 5 mins in presence of 25 uM CuCl2 by UV-visible spectrophotometry
[3] = Stability of the compound in simulated gastric fluid measured up to 60 mins by HPLC analysis; format: ADME; details: simulated gi fluid, 1 h
Method in brief: (§2)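 The compound was incubated separately in human plasma, human liver microsomes, simulated gastric fluid and simulated intestinal fluid. Remaining compound was quantified by HPLC at 5, 15, 30, 45 and 60 min.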

Mus musculus [4] = experiment: Cognition enhancement in scopolamine-induced amnesia mouse model assessed as escape latency at 25 mg/kg, iv administered once daily for 18 days measured after 50 mins at 5th day of training session by Morris water maze test (reference value: 63.2+/-21.1 secs); format: functional
[5] = AUC (0 to infinity) in Sprague-Dawley rat brain at 25 mg/kg, iv by HPLC analysis; format: ADME, organism-based; set-up: dose 25 mg/kg, route intravenous, time infinity; method in brief: as §1
Mus musculus [6] = experiment: Cognition enhancement in aluminium trichloride-induced amnesia mouse model assessed as total swimming time at 8 mg/kg administered via gastric gavage for 30 days by SMG-2 programmable water maze test (reference value: 115 +/- 19 secs); format: functional
Danio rerio [7] = organism: Danio rerio; experiment: Cognition enhancement in aluminium chloride-induced Alzheimer's disease zebra fish model assessed as Dyskinesia recovery rate at 1 uM treated from 3 dpf to 5 dpf relative to control; format: functional
Method in brief: (§3)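 Zebrafish larvae were exposed to 150 µM AlCl₃ from 3 to 5 dpf and co-treated with compound at 1, 5 or 25 µM over the same window, 30 fish per group. DRR and RE values were calculated from the average swimming speed of treated fish.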

[8] = Ratio of drug level in Sprague-Dawley rat brain to plasma at 25 mg/kg, iv by HPLC analysis; format: ADME, organism-based; details: read-out: BPR
Method in brief: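 Male Sprague–Dawley rats received 25 mg/kg intravenously, with blood and brain sampled by microdialysis. The brain/plasma exposure ratio was calculated from AUC0–∞ measured in brain and plasma dialysates.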

Mus musculus [9] = experiment: Cognition enhancement in aluminium trichloride-induced amnesia mouse model assessed as error times at 2 mg/kg administered via gastric gavage for 30 days by SMG-2 programmable water maze test (reference value: 20.7 +/- 4.8 secs); format: functional
[10] = AUC (0 to t) in Sprague-Dawley rat plasma at 25 mg/kg, iv by HPLC analysis; format: ADME, organism-based; method in brief: as §1
[11] = AUC (0 to infinity) in Sprague-Dawley rat blood dialysis at 25 mg/kg, iv by HPLC analysis; format: ADME, organism-based; set-up: dose 25 mg/kg, route intravenous, time infinity; details: blood dialysate; method in brief: as §1
Danio rerio [12] = organism: Danio rerio; experiment: Cognition enhancement in aluminium chloride-induced Alzheimer's disease zebra fish model assessed as Response efficiency at 25 uM treated from 3 dpf to 5 dpf relative to control; format: functional; method in brief: as §3
[13] = target: Amyloid-beta precursor protein (Homo sapiens) (UniProt P05067); experiment: Inhibition of HFIP-pretreated amyloid beta (1 to 42) (unknown origin) self-aggregation at 20 uM after 24 hrs by thioflavin-T fluorescence assay relative to control
[14] = AUC (0 to t) in Sprague-Dawley rat brain at 25 mg/kg, iv by HPLC analysis; format: ADME, organism-based; method in brief: as §1
Mus musculus [15] = experiment: Cognition enhancement in aluminium trichloride-induced amnesia mouse model assessed as error times at 8 mg/kg administered via gastric gavage for 30 days by SMG-2 programmable water maze test (reference value: 20.7 +/- 4.8 secs); format: functional
[16] = MRT in Sprague-Dawley rat brain at 25 mg/kg, iv by HPLC analysis; format: ADME, organism-based; method in brief: as §1
[17] = Stability of compound in human plasma measured up to 60 mins by HPLC analysis; format: ADME, cell-free; details: 1 h; method in brief: as §2
Mus musculus [18] = experiment: Cognition enhancement in scopolamine-induced amnesia mouse model assessed as total swimming distance at 25 mg/kg, iv administered once daily for 18 days measured after 50 mins at 5th day of training session by Morris water maze test (reference value: 785+/-351 cm); format: functional
Danio rerio [19] = organism: Danio rerio; experiment: Cognition enhancement in aluminium chloride-induced Alzheimer's disease zebra fish model assessed as Response efficiency at 5 uM treated from 3 dpf to 5 dpf relative to control; format: functional; method in brief: as §3
Danio rerio [20] = organism: Danio rerio; experiment: Cognition enhancement in aluminium chloride-induced Alzheimer's disease zebra fish model assessed as Dyskinesia recovery rate at 5 uM treated from 3 dpf to 5 dpf relative to control; format: functional; method in brief: as §3
A549 = experiment: Cytotoxicity against human A549 cells assessed as reduction in cell viability incubated for 24 hrs by MTT assay; format: cell-based; details: A549, 24 h
[21] = AUC (0 to t) in Sprague-Dawley rat blood dialysis at 25 mg/kg, iv by HPLC analysis; format: ADME, organism-based; details: blood dialysate; method in brief: as §1
[22] = target: Amyloid-beta precursor protein (Homo sapiens) (UniProt P05067); experiment: Inhibition of HFIP-pretreated amyloid beta (1 to 42) (unknown origin) self-aggregation at 20 uM after 48 hrs by thioflavin-T fluorescence assay
[23] = Stability of compound in human liver microsomes measured up to 60 mins by HPLC analysis; format: ADME, Microsome; details: 1 h; method in brief: as §2
N2a = experiment: Cytotoxicity against mouse Neuro2a cells assessed as reduction in cell viability incubated for 24 hrs by MTT assay; format: cell-based
Danio rerio [24] = organism: Danio rerio; experiment: Cognition enhancement in aluminium chloride-induced Alzheimer's disease zebra fish model assessed as Response efficiency at 1 uM treated from 3 dpf to 5 dpf relative to control; format: functional; method in brief: as §3
[25] = Apparent clearance in Sprague-Dawley rat blood dialysis at 25 mg/kg, iv by HPLC analysis; format: ADME, organism-based; details: blood dialysate, read-out: CL(app); method in brief: as §1
[26] = MRT in Sprague-Dawley rat plasma at 25 mg/kg, iv by HPLC analysis; format: ADME, organism-based; method in brief: as §1
[27] = target: Voltage-gated inwardly rectifying potassium channel KCNH2 (Homo sapiens, UniProt Q12809); experiment: Inhibition of human ERG expressed in CHO cells incubated for 1 min at -80 mV holding potential by manual patch clamp assay; format: cell-based
[28] = target: Amyloid-beta precursor protein (Homo sapiens) (UniProt P05067); experiment: Inhibition of HFIP-pretreated amyloid beta (1 to 42) (unknown origin) self- aggregation at 20 uM after 72 hrs by thioflavin-T fluorescence assay relative to control
[29] = AUC (0 to infinity) in Sprague-Dawley rat plasma at 25 mg/kg, iv by HPLC analysis; format: ADME, organism-based; set-up: dose 25 mg/kg, time infinity, route intravenous; method in brief: as §1
Danio rerio [30] = organism: Danio rerio; experiment: Cognition enhancement in aluminium chloride-induced Alzheimer's disease zebra fish model assessed as Dyskinesia recovery rate at 25 uM treated from 3 dpf to 5 dpf relative to control; format: functional; method in brief: as §3
Mus musculus [31] = experiment: Cognition enhancement in aluminium trichloride-induced amnesia mouse model assessed as total swimming time at 0.5 mg/kg administered via gastric gavage for 30 days by SMG-2 programmable water maze test (reference value: 115 +/- 19 secs); format: functional
Danio rerio [32] = organism: Danio rerio; experiment: Cognition enhancement in aluminium chloride-induced Alzheimer's disease zebra fish model assessed as Dyskinesia recovery rate treated from 3 dpf to 5 dpf; format: functional, organism-based; method in brief: as §3
[33] = target: Amyloid-beta precursor protein (Homo sapiens) (UniProt P05067); experiment: Inhibition of HFIP-pretreated amyloid beta (1 to 42) (unknown origin) self-aggregation at 20 uM after 72 hrs by uranyl acetate staining based transmission electron microscopy
Method in brief: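 Aβ1-42 was incubated alone or with compound for 72 h at 37 °C. Fibril formation was then examined by transmission electron microscopy, with curcumin as positive control.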

MCF7 = experiment: Cytotoxicity against human MCF7 cells assessed as reduction in cell viability incubated for 24 hrs by MTT assay; format: cell-based; details: MCF7, 24 h
[34] = Stability of the compound in simulated intestinal fluid measured up to 60 mins by HPLC analysis; format: ADME; details: simulated gi fluid, 1 h; method in brief: as §2
[35] = Metal chelating activity assessed as compound-Fe2+ complex formation at 25 uM incubated for 5 mins in presence of 25 uM FeSO4 by UV-visible spectrophotometry
Mus musculus [36] = experiment: Cognition enhancement in aluminium trichloride-induced amnesia mouse model assessed as error times at 0.5 mg/kg administered via gastric gavage for 30 days by SMG-2 programmable water maze test (reference value: 20.7 +/- 4.8 secs); format: functional
[37] = MRT in Sprague-Dawley rat blood dialysis at 25 mg/kg, iv by HPLC analysis; format: ADME, organism-based; details: blood dialysate; method in brief: as §1
[38] = Metal chelating activity assessed as compound-Zn2+ complex formation at 25 uM incubated for 5 mins in presence of 25 uM ZnCl2 by UV-visible spectrophotometry
Mus musculus [39] = organism: Mus musculus; experiment: Cognition enhancement in scopolamine-induced amnesia mouse model by Morris water maze test; format: functional, organism-based

Amyloid-beta precursor protein (Homo sapiens), sequence (P05067 whole entry): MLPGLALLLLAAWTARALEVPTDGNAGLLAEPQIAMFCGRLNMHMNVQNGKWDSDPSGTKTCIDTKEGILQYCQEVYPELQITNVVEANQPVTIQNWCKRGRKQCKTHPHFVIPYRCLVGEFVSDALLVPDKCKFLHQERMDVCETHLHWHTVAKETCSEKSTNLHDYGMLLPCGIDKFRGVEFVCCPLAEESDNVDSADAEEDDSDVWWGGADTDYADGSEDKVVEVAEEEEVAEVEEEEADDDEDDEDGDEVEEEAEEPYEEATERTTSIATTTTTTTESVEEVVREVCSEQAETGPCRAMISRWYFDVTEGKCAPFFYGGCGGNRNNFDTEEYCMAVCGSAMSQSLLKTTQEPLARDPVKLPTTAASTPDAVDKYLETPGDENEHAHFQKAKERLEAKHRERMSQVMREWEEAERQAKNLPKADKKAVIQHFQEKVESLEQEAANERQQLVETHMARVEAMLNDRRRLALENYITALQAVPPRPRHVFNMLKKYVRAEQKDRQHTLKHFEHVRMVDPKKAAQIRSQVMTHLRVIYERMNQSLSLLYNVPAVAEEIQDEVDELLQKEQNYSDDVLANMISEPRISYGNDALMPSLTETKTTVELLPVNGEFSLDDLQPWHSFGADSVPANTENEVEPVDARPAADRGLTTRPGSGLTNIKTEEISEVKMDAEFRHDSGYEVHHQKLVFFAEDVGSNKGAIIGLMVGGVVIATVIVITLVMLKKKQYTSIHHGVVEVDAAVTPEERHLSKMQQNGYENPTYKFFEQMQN
hERG (KCNH2), sequence (Q12809 whole entry): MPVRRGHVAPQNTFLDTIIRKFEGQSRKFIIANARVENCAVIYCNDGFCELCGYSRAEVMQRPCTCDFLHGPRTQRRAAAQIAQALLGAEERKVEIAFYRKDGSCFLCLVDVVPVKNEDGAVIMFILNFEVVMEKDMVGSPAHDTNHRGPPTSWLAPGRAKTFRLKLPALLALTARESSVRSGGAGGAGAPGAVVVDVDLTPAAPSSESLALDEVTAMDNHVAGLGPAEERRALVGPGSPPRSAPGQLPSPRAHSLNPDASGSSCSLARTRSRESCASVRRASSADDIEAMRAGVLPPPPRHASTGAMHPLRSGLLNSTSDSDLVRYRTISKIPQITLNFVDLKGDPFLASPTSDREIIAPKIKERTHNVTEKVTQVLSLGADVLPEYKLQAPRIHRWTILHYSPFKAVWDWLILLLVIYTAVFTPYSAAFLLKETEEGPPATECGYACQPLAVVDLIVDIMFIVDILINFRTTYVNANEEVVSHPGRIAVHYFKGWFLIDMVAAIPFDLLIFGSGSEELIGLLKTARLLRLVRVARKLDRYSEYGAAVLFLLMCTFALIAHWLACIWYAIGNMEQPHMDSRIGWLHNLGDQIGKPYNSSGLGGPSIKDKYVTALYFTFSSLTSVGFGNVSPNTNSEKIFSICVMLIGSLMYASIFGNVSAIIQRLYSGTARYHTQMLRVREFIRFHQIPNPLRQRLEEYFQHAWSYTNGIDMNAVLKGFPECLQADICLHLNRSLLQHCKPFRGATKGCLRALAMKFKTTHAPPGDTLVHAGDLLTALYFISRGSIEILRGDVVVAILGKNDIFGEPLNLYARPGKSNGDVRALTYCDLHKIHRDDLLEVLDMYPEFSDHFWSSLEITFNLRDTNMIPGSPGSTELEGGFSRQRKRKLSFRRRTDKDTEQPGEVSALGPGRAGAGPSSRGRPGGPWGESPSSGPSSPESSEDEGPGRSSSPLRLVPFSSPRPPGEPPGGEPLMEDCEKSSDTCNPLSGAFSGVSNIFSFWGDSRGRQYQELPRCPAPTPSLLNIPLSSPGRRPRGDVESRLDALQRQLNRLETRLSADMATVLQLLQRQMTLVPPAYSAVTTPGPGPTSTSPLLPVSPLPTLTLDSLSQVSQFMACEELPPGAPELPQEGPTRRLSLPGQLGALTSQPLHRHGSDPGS
Voltage-gated inwardly rectifying potassium channel KCNH2, sequence (Q12809 whole entry): as above

COc1cc(N)c(Cl)cc1C(=O)N[C@H]1CCN(CCCOc2ccc(F)cc2)C[C@H]1OC [REL-CISAPRIDE] gave an inhibition at 1 min, 0.1 µM (hERG (KCNH2)) of 89%.

With CCN(C)C(=O)Oc1cc(C(C)N(C)C)cc2cccnc12 (stereo not given) the clearance [1] was 62 mL/min/kg, the Activity [2] was “inactive” and the Stability [3] was “Stable”. The Time (Mus musculus [4]) was 43.8 s, the AUC(0-inf) [5] was 1270 ng·h/mL and the Time (Mus musculus [6]) was 79 s. The Activity (Danio rerio [7]) was 70.8%, the Kp [8] was 0.524 and the Time (Mus musculus [9]) was 18.1 s. It also gave an AUC(0-t) [10] of 7410 ng·h/mL, an AUC(0-inf) [11] of 2450 ng·h/mL and an Activity (Danio rerio [12]) of 70.2%. It also gave an inhibition [13] of 31.3%, an AUC(0-t) [14] of 1260 ng·h/mL and a Time (Mus musculus [15]) of 16.8 s. The MRT [16] was 0.947 h, the Stability [17] was “Stable” and the Activity (Mus musculus [18]) was 520 cm. For the same compound, the Activity (Danio rerio [19]) was 161.4%, the Activity (Danio rerio [20]) was 99.3% and the IC50 (A549) was greater than 20 µM. For the same compound, the AUC(0-t) [21] was 2430 ng·h/mL, the inhibition [22] was 55.9% and the Stability [23] was “Stable”. For the same compound, the IC50 (N2a) was greater than 20 µM, the Activity (Danio rerio [24]) was 112.4% and the clearance [25] was 190 mL/min/kg. It also gave an MRT [26] of 1.53 h, an IC50 [27] greater than 30 µM and an inhibition [28] of 66.1%. The AUC(0-inf) [29] was 7460 ng·h/mL, the Activity (Danio rerio [30]) was 121% and the Time (Mus musculus [31]) was 73 s. The Activity (Danio rerio [32]) was “Dose-dependent effect”, the inhibition [33] was “Active” and the IC50 (MCF7) was greater than 20 µM. For the same compound, the Stability [34] was “Stable”, the Activity [35] was “inactive” and the Time (Mus musculus [36]) was 15.1 s. The MRT [37] was 1.16 h.

With Oc1c(I)cc(Cl)c2cccnc12 the Activity [2] was “Active”, the Activity [38] was “Active” and the Activity (Mus musculus [39]) was “inactive”. The Activity [35] was “Active”.
